# Screens as filed in PubChem BioAssay.
# This is a sample that favours compounds with a hit; in the whole collection about 1.9% have one here.
# SR-BI uptake up: activators of SR-BI mediated HDL lipid uptake. CHO ldlA[mSR-BI] cells, DiI-HDL uptake fluorescence, 3 h; 100 = double the neutral-control signal. activation, % at 12.5 µM. 320,000 compounds, 0.096% hits. AID 504775;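 active = mean replicate activation of at least 60% and every replicate at or above 60%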;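 also: 0% = median plate neutral-control signal and 100% = twice that signal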
#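 Material – SR-BI-overexpressing, LDLR-lacking CHO cells · Medium – BSA-supplemented, HEPES-buffered Ham's F12, pH 7.4 · Doses – single concentration · Times – compound with DiI-HDL co-incubation, 3 h at 37 °C · Measured by – bottom-read fluorescence, 550/595 nm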
# Rin1-Abl PPI inh: human Rin1-Abl interaction inhibition | 360,000 compounds, 0.4% hits | P00519+Q13671 | inhibition, % at 7.35 µM | TR-FRET Rin1/Abl binding, biochemical; in the data active = inhibition above about 5%, passing the limit was not always enough
# GRK2 aptamer HTS: blocks RNA aptamer binding to human GRK2. P25098. bead flow cytometry, FAM-aptamer displacement from GRK2. inhibition of aptamer binding, % at 10 µM. 330,000 compounds, 0.59% hits;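 active = inhibition of aptamer binding above 40%, roughly 3 SD of noise, on plates passing a quality check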;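 also: median bead fluorescence of bound FAM aptamer so fluorescent compounds give negative values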
# SR-BI HDL uptake: blocks mouse SR-BI lipid uptake from DiI-HDL; Q61009; ldlA[mSR-BI] CHO cells, DiI-HDL uptake fluorescence, 3 h; inhibition, % at 12.5 µM; 320,000 compounds, 0.96% hits; AID 488896;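 active = mean replicate inhibition of at least 70% and a set share of replicates each scoring 70 or more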;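 also: 0% = median of neutral control wells and 100% = median of positive control wells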
# Target sequence (Q61009 whole entry, looked up): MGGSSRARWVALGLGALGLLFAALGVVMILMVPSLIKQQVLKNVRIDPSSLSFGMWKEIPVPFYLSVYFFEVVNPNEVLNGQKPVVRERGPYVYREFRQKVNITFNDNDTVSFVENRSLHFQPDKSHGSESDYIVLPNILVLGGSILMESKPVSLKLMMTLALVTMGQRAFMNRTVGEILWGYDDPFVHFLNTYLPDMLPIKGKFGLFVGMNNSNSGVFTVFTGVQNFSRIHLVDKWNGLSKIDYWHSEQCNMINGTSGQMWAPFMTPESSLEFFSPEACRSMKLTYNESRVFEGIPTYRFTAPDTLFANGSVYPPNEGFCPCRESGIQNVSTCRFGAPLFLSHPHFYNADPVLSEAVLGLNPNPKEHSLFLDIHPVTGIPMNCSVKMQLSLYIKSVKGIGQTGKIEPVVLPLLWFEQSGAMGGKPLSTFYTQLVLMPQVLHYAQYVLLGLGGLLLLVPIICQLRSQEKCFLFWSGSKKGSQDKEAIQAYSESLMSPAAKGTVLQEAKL
# GRK2 inh confirm: human GRK2 inhibition confirmation, cherry pick 1 | shares compounds with GRK2 aptamer HTS | bead-bound GRK2, FAM-aptamer displacement, flow cytometry | aptamer displacement, % at 10 µM | 2,000 compounds, 4% hits | AID 504451;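 active = aptamer displacement above 40%, near three times the noise of non-fluorescent compounds, on plates passing quality checks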;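 also: negative values mostly reflect intrinsic compound fluorescence rather than true enhancement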
# Aptamer quench: counter-screen for GRK2 aptamer inhibitors: fluorescent aptamer quenchers; shares compounds with GRK2 aptamer HTS; Fluorescent RNA aptamer beads, quenching, flow cytometry; active compounds read high; fluorescence change (kMESF span), kMESF (no concentration beside the values); 110 tested, under 10 active; AID 504521;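 active = compounds whose bead fluorescence drops by more than 37 kMESF across the dose range, marking them as dye quenchers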
# Aptamer quench SP: quenches fluorescent RNA aptamer, GRK2 hit artifact; Carboxyfluorescein RNA aptamer on beads, flow cytometry quenching; active compounds read low; 2,000 tested, under 10 active; fluorescence response (% of DMSO), % at 10 µM; AID 504580; shares compounds with GRK2 aptamer HTS;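 active = compounds that quench the bead-bound fluorescent RNA probe, cutting fluorescence to under half of the solvent control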;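 also: counterscreen run without GRK2 so only probe quenching by compound is measured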
# GRK2 CP2: human GRK2 inhibition confirmation, cherry pick 2; shares compounds with GRK2 aptamer HTS; bead-bound GRK2, FAM-aptamer displacement, flow cytometry; inhibition of aptamer binding, % at 10 µM; 360 tested, under 10 active;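 active = inhibition of aptamer binding above 40%, about triple the noise seen with nonglowing compounds, on plates passing quality control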;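 also: negative values mostly come from compounds that fluoresce themselves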
# FAM quench CP2: quenches fluorescent RNA aptamer, GRK2 hit artifact; shares compounds with GRK2 aptamer HTS; carboxyfluorescein RNA aptamer beads, flow cytometry quenching; active compounds read low; fluorescence response vs DMSO, % at 10 µM; 360 tested, under 10 active; AID 588494;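 active = response vs DMSO under 50%, meaning signal dropped by over half, treated as fluorescence quencher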;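 also: labelled aptamer on streptavidin beads without GRK2 as a quench counter-screen; 100% = bead fluorescence of DMSO wells and lower means quenching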
# Active calls of the source: *; ? = inconclusive; . = no result shown; ! = not active in a repeat.
SMILES,SR-BI uptake up,Rin1-Abl PPI inh,GRK2 aptamer HTS,SR-BI HDL uptake,GRK2 inh confirm,Aptamer quench SP,others
COc1ccccc1NC(=O)CCN1C(=O)c2ccccc2C1=O,2.1,-0.9,5.0,-2.1,.,.,
CN(CC(=O)Nc1cccc(F)c1)C(=O)CCc1nc2sc3c(c2c(=O)[nH]1)CCCC3,-22.1,-2.2,11.0,22.1,0.6,97.7,
COc1cc(CNC(=O)Nc2nnc([C@H]3C[C@H](O)[C@@H](CO)O3)s2)cc(OC)c1OC,.,-1.6,.,.,.,.,
Cc1c(C(=O)OC(C)C)sc(N)c1C(=O)OC(C)C,-7.7,-0.6,70.0*,7.7,.,.,GRK2 CP2=-3.9;FAM quench CP2=97.0
C=C(C)C(=O)Nc1cccc(C2=NOC3(C2)C[C@@H](C(N)=O)N(C(=O)c2cc([N+](=O)[O-])cc([N+](=O)[O-])c2)C3)c1 (stereo partly drawn),0.9,-3.6,79.0*,-0.9,57.1*,97.2,Aptamer quench=8.5
Cc1sc2ncnc(NCCCO)c2c1C,5.1,2.0,29.0,-5.1,-2.3,102.9,
Nc1c(C(=O)c2ccc(Cl)cc2)sc2c1c(=O)[nH]c(=O)n2-c1ccccc1,-30.6,-0.4,100.0*,30.6,.,.,GRK2 CP2=-5.1;FAM quench CP2=99.0
COc1ccc(-c2c(NC(=O)CC(C)C)n(C)c3ccccc3c2=O)cc1OC,1.1,4.2,87.0*,-1.1,-5.3,99.9,
Cc1cc(OCC(=O)N(Cc2ccco2)c2c(N)n(Cc3ccccc3)c(=O)[nH]c2=O)ccc1Cl,-1.1,3.2,0.0,1.1,1.7,105.6,
O=[N+]([O-])c1ccc(-c2ccc(/C=N/Nc3nc(N4CCCCC4)nc(N4CCCCC4)n3)o2)cc1,-77.1,-1.7,.,?,.,.,
O=C(CCSc1ccc(Cl)cc1)c1ccco1,.,0.7,0.0,.,.,.,
COc1ccc(-c2ccc(CN3C(C(C)C)C(=O)N(Cc4cn(CCC5OCCO5)nn4)CCS3(=O)=O)cc2)cc1 (stereo not drawn),.,-0.7,.,.,.,.,
CC(=O)N1CC2(CC(c3ccccc3C(F)(F)F)=NO2)CN1c1ccc(Cl)cc1 (stereo not drawn),.,-1.4,.,.,.,.,
Cc1ccccc1C1N=C2Oc3ccccc3C=C2C(=O)N1 (stereo not drawn),.,2.0,.,.,.,.,
CCCCN(C)C(=O)CNC(=O)c1nn(-c2ccc(OC)cc2OC)c(=O)c2ccccc12,-10.3,-3.3,0.0,10.3,-3.4,101.4,
CCOC(=O)C(NC(C)=O)C(=O)Nc1ccc(C)cc1C (stereo not drawn),13.8,-1.5,50.0*,-13.8,-0.8,102.4,
O=C(NCC(c1ccc(F)cc1)N1CCOCC1)c1ccccc1F (stereo not drawn),16.9,-3.0,1.0,-16.9,.,.,
CCCCOC(=O)c1cc(C)nc2ccc(Br)cc12,-2.0,-5.9,17.0,2.0,-0.7,94.5,
CCOc1cc(N2CCOCC2)c(OCC)cc1NC(=O)c1ccc(F)c(S(=O)(=O)N2CCOCC2)c1,-46.5,3.5,.,46.5,2.1,94.6,
N#C/C(=C\Nc1ccccc1SC(F)(F)F)c1nc(-c2ccc(Cl)cc2)cs1,-61.4,1.3,12.0,61.4,.,.,
CCCCCC(=O)Nc1cccc(C2=NOC3(C2)C[C@@H](C(N)=O)N(C(=O)c2ccc(OC)cc2)C3)c1 (stereo partly drawn),-16.4,-2.9,65.0*,16.4,12.9,102.0,Aptamer quench=-125
COc1cccc(CNc2nc3cc(-c4ccccc4CO)sc3c(=O)n2C)c1,.,-3.3,.,.,.,.,
